In ChEMBL document CHEMBL4513216, “Probing the Open Global Health Chemical Diversity Library for Multistage-Active Starting Points for Next-Generation Antimalarials” (ACS Infect Dis, 2020):

Experiment: Toxicity liver stage against HepG2, at 10uM
Format: cell-based
Set-up: test concentration 10 uM, cell line HepG2-A16-CD81EGFP
Conditions: human, HepG2-A16-CD81EGFP cells; read-out: INHIBITION
Summary of the method: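 Uninfected HepG2-A16-CD81EGFP cells, 3 × 10^3 per well, 1536-well, plated on prespotted compound at 10 μM final, parasite-free screening media added to match infected plates; puromycin 10 μM positive, DMSO 0.5% negative; run in parallel with 48 h PbLuc assay at 37 °C, 5% CO2; viability by CellTiter-Glo luminescence, normalized to controls.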

| SMILES | cytotoxicity at 10 µM |
| --- | --- |
| O=c1c(Cc2ccccc2)c(O)ccn1Cc1ccco1 | 5.01% |
| O=C(CSC1CCCC1)N1CCN(C(=O)C2CC2c2cccs2)CC1 (configuration not stated) | 4.48% |
| CCN(CC)CCN1CCO[C@H]2[C@@H](OCc3ccccn3)CC[C@@H]21 | -7.66% |
| Cc1ccc(CN2CCOC3(CCCN(C(=O)c4ccco4)C3)C2)o1 (configuration not stated) | -3.27% |
| O=C(Cn1cc(-c2ccccc2)ncc1=O)Nc1nc(C2CC2)n[nH]1 | 6.2% |
| COCCN1C[C@@H]2CN(C(=O)[C@H]3CCCO3)C[C@@H]2C1=O | 5.82% |
| CCN(Cc1nonc1C)C(=O)c1cnccn1 | -4.04% |
| CCN(CC)C(=O)c1nnsc1-c1ccc(Cl)cc1 | 2.74% |
| CCN(Cc1cscn1)CC1(C)Cc2c(N)nc(N)nc2O1 (configuration not stated) | 3.35% |
| Fc1ccc(F)c(CN2CCC(c3cnccn3)CC2)c1 | -1.61% |
| c1cnc2[nH]c(C3CCCC3)c(CN3CCOCC3)c2c1 | -1.06% |
| CC(C)C(=O)N1CCCC(c2cncc(Oc3cccnc3)n2)C1 (configuration not stated) | -2.83% |
| CNC(=O)c1cccc(C2CNCCN2C(=O)c2ccn(C)n2)c1 (configuration not stated) | -4.22% |
| Cc1ccc(C(=O)N2CCCC(c3[nH]ncc3S(C)(=O)=O)C2)s1 (configuration not stated) | -10.6% |
| Cc1ccsc1C(=O)N1CCC(O)(CN2CCc3ccccc3C2)C1 (configuration not stated) | 0.803% |
| Cc1ccc(Oc2nccnc2C2CCN(C(=O)C(C)(C)N)CC2)cc1 | -7.86% |
| CNc1cncc(C2CCCN2Cc2ccnc(N3CCCC3)n2)n1 (configuration not stated) | -12.1% |
| COC(=O)c1ccc(C)c(N2CCNC2=O)c1 | 9.81% |
| CCc1nc(CS(=O)(=O)Cc2noc(C3CC3)n2)cs1 | -7.38% |
| Cc1ccc(C2CSCCN2CCS(C)(=O)=O)cc1 (configuration not stated) | -8.3% |
| Cc1cn2c(n1)CCC(NC(=O)c1ccc(OCC3CC3)nc1)C2 (configuration not stated) | -9.47% |
| O=C(CNc1nc(C(F)(F)F)cs1)N1CCc2sccc2C1 | 15.1% |
| Oc1cccc(CNCCC2CCCO2)c1 (configuration not stated) | 4.08% |

| SMILES | cytotoxicity at 10 µM |
| --- | --- |
| CC1CN(CC(=O)NCCc2ccccc2)CCN1c1nccs1 (configuration not stated) | -2.79% |
| Cc1ccc(S(=O)(=O)NCCc2nnc[nH]2)c2cccnc12 | -5.93% |
| Cc1nn2cccnc2c1C(=O)NCc1ccccc1OC1CCC1 | -46.4% |
| COc1ccc(N2CCC(NS(=O)(=O)N(C)C(C)C)CC2)cc1 | 6.62% |
| COCCN(C)C(=O)NCCc1coc(-c2ccc(C)cc2)n1 | 8.13% |
| CCc1nc(CNC2CCN(c3ccc(OC)cc3)CC2)cs1 | -12.8% |
| Cc1cc(C)c(CNC(=O)N2CCNC(=O)C2)c(=O)[nH]1 | -0.535% |
| Cc1nc(-c2ccc(NCCc3ccc(O)cc3)nc2)[nH]c(=O)c1C | 20.5% |
| COc1ccccc1N1CCC(CNC(=O)CN2CSCC2=O)C1 (configuration not stated) | -1.33% |
| Cc1ccoc1CNC(C)c1nnc2n1CCCC2 (configuration not stated) | -12.6% |
| Cc1cnc(CNC2CCc3nc(C(C)C)nn3C2)cn1 (configuration not stated) | 4.93% |
| CC(C)c1noc(CN(CCC2CCCCC2)CC(N)=O)n1 | 2.94% |
| CC(=O)N1CCC(CCNC(C)c2cc(F)cc(F)c2)CC1 (configuration not stated) | -0.988% |
| Cc1nc2cc(C(=O)N(CCC#N)CCC#N)ccc2n1C | -3.91% |
| CCN(C)S(=O)(=O)NCC1(c2cccc(Br)c2)CC1 | 10.7% |
| N#CCCN1CCC(=Cc2ccccc2)CC1 | -2.75% |
| CCc1nonc1NC(=O)C(C)Oc1ccccc1F (configuration not stated) | 12% |
| C=C(C)CN1CCC(c2n[nH]c(C3CC3)n2)CC1 | -1.92% |
| Cc1nc(NC(=O)C2CCCN(C(N)=O)C2)sc1-c1ccccc1 (configuration not stated) | 9.31% |
| CC(C)(C)[S+]([O-])CCNC(=O)c1cccc2ncccc12 (configuration not stated) | -45.1% |
| COc1cccc(CC2CCCN2CCCC#N)c1 (configuration not stated) | -43.7% |
| CN(CC1CCN(CCO)CC1)CC(O)c1ccc(F)cc1 (configuration not stated) | -52.8% |
| O=C(NCC1CCOC1)N1CCN(c2ncccn2)CC1 (configuration not stated) | -39.8% |

| SMILES | cytotoxicity at 10 µM |
| --- | --- |
| Cc1ccc2[nH]c(CN3CC[C@@H](N4CCN(C)CC4)[C@H](O)C3)c(C)c2c1 | -7.34% |
| COc1ccc(Cc2ncc3c(n2)CN(C(=O)C(C)(C)C)C3)cc1 | -1.1% |
| COc1cc2c(cc1-c1nc3c(cnn3C(C)C3CC3)[nH]1)OCO2 (configuration not stated) | 4.82% |
| CC(C)CC(C)NC1CCN(c2cccc(-c3cscn3)c2)CC1 (configuration not stated) | -56.8% |
| CN1C[C@@H](n2cnc(-c3ccccc3)c2-c2ccccn2)C[C@H]1C(=O)O | 0.322% |
| CS(=O)(=O)CC1CCCN(c2ncnc3c2Cc2ccccc2OC3)C1 (configuration not stated) | -7.41% |
| CSCC[C@@H](CO)Nc1nc(-c2ccccn2)nc2c1c(C)nn2C | 2.7% |
| O=C(NCc1cccc(F)c1F)c1cc(CN2CCCC(O)C2)on1 (configuration not stated) | -45.9% |
| CN(C)C(=O)c1ccc(-c2cccc3c2CCNC3)cc1 | -2.31% |
| CC(C)C1CN(c2cccc(C#N)n2)CCCN1CC1CC1 (configuration not stated) | -6.55% |
| Cc1cc(-c2nn(C)c(Cl)c2CN2CC[C@@](O)(C3CCC3)[C@H](C)C2)no1 | -7.23% |
| O=C(N1CCCC1)N1CCC(Nc2ccncn2)CC1 | -42.1% |
| O=C1CC[C@H]2CN(c3ncc(F)cn3)CC[C@H]2N1CCc1ccccc1 | 9.61% |
| CCN(CC)C(CNCc1cc(F)cc(F)c1)c1ccco1 (configuration not stated) | 5.44% |
| Cc1nccn1CCCN1CCCC(c2nccn2C)C1 (configuration not stated) | -10.3% |
| CCN1CC(CN(C)Cc2nc(-c3ccc(C)o3)oc2C)CC1=O (configuration not stated) | 5.88% |
| O=C(C1CCOC1)N1CCC(OCc2ccccc2)CC1 (configuration not stated) | 3.15% |
| Cc1ccc(OC2(C(=O)O)CCN(C(=O)c3cccc(F)c3)CC2)cn1 | 2.91% |
| CN(Cc1ccncn1)C(=O)CCc1[nH]nc2c1CCCC2 | 3.11% |
| Cc1ccc(OC2(C(=O)O)CCN(C/C=C/c3ccco3)CC2)cn1 | -1.64% |
| CCNC(=O)[C@@H]1C[C@@H](n2cc(CN(CC)CC)nn2)CN1 | 0.334% |
| CN(C)C1CCCN(C(=O)CCc2csc(N)n2)CC1 (configuration not stated) | 1.48% |
| Fc1ccc2[nH]c(C3CCCN3CCCn3cccn3)nc2c1 (configuration not stated) | 0.154% |

| SMILES | cytotoxicity at 10 µM |
| --- | --- |
| COCCN1CCCC(O)(CN2CCN(c3cc(C)ccn3)CC2)C1=O (configuration not stated) | 0.622% |
| CCCOc1ccc(C(=O)N2C[C@@H](CN3CCCC3)[C@@H](CO)C2)cc1Cl | -5.84% |
| COC(=O)CCCC(=O)N1CCCCC1c1ccc(F)cc1 (configuration not stated) | -42.7% |
| Cc1cc(CN(C)c2nc(-c3ccccn3)nc3c2CCNCC3)n[nH]1 | -5.48% |
| CN(c1ncccc1CNC(=O)c1csnn1)C1CCCCC1 | -9.31% |
| CCN(CC1CCOCC1)C(=O)Cn1ccccc1=O | -19.9% |
| CC(=O)N1CCCCC1c1cc(CO)[nH]n1 (configuration not stated) | -0.671% |
| CCOc1cc(C)nc(N2CCN(C(=O)c3ccncc3)CC2)n1 | 3.12% |
| CCOc1cc(C)nc(N2CCN(C(=O)c3csnn3)CC2)n1 | 2.85% |
| Cc1cc(C(=O)N2CCCC(c3cc(C(F)(F)F)[nH]n3)C2)on1 (configuration not stated) | 10.5% |
| Cn1cc(-c2nc(CN3CCc4c(ncn4C)C3)cs2)cn1 | -6.54% |
| CCc1ocnc1C(=O)N1CCCC1c1noc(C2CC2)n1 (configuration not stated) | -4.45% |
| COCC(=O)NC(C)Cc1ccc(Br)cc1 (configuration not stated) | -1.01% |
| Clc1snnc1CN1CCCCC1Cn1cccn1 (configuration not stated) | -14.8% |
| Cc1nc(C)n(CC2CCCN2CCCOc2ccc(C#N)cc2)n1 (configuration not stated) | -8.33% |
| CCc1ccc(C(=O)N2CCC(Nc3ccc(C)nn3)CC2)o1 | -11% |
| O=C(c1cnn(-c2ccccc2)n1)N1CCCC(n2cccn2)C1 (configuration not stated) | 1.13% |
| CCC1CCCN(C(=O)NCc2cccnc2-n2cccn2)C1 (configuration not stated) | -0.734% |
| COc1c(C2CCCN2Cc2noc(C(C)C)n2)c(C)nn1C (configuration not stated) | -8.93% |
| CCc1nc(CN2CCCC2c2c(C)nn(C)c2OC)no1 (configuration not stated) | -6.07% |
| Cc1nc(C)n(CC2CCCN2Cc2nc3ccccc3s2)n1 (configuration not stated) | -6.25% |
| CCn1ncc2c1CCCC2NCc1cccc2c1OCO2 (configuration not stated) | -6.43% |
| Cc1ccc(C(=O)NC2CCN(Cc3cccc4c3OCCO4)CC2)s1 | -4.8% |

| SMILES | cytotoxicity at 10 µM |
| --- | --- |
| CC(C)(C)c1cnc(CN2CCC[C@H]2CO)o1 | -14.8% |
| Cc1ccc2oc(C(=O)N3CCCC(c4noc(C)n4)C3)cc2n1 (configuration not stated) | -3.56% |
| COc1c(CNC(c2nccn2C)C(C)C)c(C)nn1C (configuration not stated) | -7.46% |
| Cc1nc(C)n(CC2CCCCN2CC(=O)Nc2ccncc2)n1 (configuration not stated) | -0.344% |
| c1ccc(-c2nc(CN3CCc4c(ncn4C4CC4)C3)cs2)cc1 | -8.65% |
| COc1ccc(CN2CCCCC2c2n[nH]cc2-c2cc(C)no2)cc1 (configuration not stated) | 20.8% |
| CCn1c(CN2CCC(O)(c3ccc4c(c3)OCO4)CC2)cnc1SC | 6.96% |
| Cc1c(C2CCCN(C(=O)Cc3ccccn3)C2)n2c(nc1=O)CCC2 (configuration not stated) | 8.39% |
| CO[C@H]1CN(Cc2cccc(C#N)c2)[C@@H]2COC[C@H]12 | -5.77% |
| CC(C)c1noc(CN2CCC(C3CCCCCN3S(C)(=O)=O)CC2)n1 (configuration not stated) | -2.71% |
| CN(C)Cc1nc2c(o1)CN(S(=O)(=O)c1cccs1)C2 | -112% |
| O=C1[C@H]2CN(CC3CC3)C[C@H]2CN1c1ccsc1 | 2.88% |
| CC(C)Nc1nc2c(cc1C(=O)NCC1CC1)CCN(C)CC2 | -5.72% |
| Cc1nc(CN2C[C@@H]3CN(C(=O)Cc4ccccn4)C[C@@H]3C2)cs1 | -106% |
| Cc1ccc(CN2CCC3(CC2)CCN(C(=O)c2cccnc2)C3)o1 | -93.3% |
| Cc1ccc(N2CC[C@H]3C[C@@H](C(=O)N4CCOCC4)O[C@H]3C2)nn1 | 4.94% |
| CC1c2ncc(COc3cccnc3)n2CCN1Cc1cnn(C)c1 (configuration not stated) | -112% |
| O=c1[nH]c2cn(-c3cccc(Cl)c3)c(=O)n2n1Cc1cccc(F)c1 | 11% |
| Cc1ccccc1SCC(=O)NC1CCC(n2cnnc2)CC1 (configuration not stated) | -48% |
| C=c1ccoc1=C1NN=C(CNCCn2cccn2)O1 | -5.02% |
